# Reference: ChEMBL document CHEMBL1240478, “Inhibitors of human neutrophil elastase based on a highly functionalized N-amino-4-imidazolidinone scaffold” (Eur J Med Chem, 2010)
# Activity calls are given as the source filed them. The rule behind the calls is not given here.
# What was measured:
# [1] = molecular target: T1, Neutrophil elastase (Homo sapiens) (UniProt P08246); assay: Inhibition of human neutrophil elastase at 3.5 mM after 30 mins assessed as p-nitroaniline release
# T1 sequence (whole entry): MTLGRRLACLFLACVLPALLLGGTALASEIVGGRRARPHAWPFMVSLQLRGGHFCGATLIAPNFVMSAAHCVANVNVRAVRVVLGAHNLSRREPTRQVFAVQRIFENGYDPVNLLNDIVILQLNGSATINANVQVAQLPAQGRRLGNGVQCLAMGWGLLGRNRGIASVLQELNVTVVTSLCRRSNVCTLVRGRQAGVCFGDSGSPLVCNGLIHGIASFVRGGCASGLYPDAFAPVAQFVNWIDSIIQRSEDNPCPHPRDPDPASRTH
# Outline: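 HNE (7.0 μM stock) preincubated 30 min at 25 °C with inhibitor in DMSO at inhibitor/enzyme ratio 500, in 0.1 M HEPES/0.5 M NaCl pH 7.25. Methoxysuccinyl-Ala-Ala-Pro-Val p-nitroanilide then added, and p-nitroaniline release followed at 410 nm for 2 min. DMSO-only control. Remaining activity = (v/v0)×100, mean of duplicate or triplicate runs.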
# [2] = molecular target: Myeloblastin (proteinase 3) (Homo sapiens) (UniProt P24158); assay: Inhibition of human neutrophil proteinase 3 at 1.73 mM
# Chain of Myeloblastin (proteinase 3) (Homo sapiens) (P24158 whole entry, looked up): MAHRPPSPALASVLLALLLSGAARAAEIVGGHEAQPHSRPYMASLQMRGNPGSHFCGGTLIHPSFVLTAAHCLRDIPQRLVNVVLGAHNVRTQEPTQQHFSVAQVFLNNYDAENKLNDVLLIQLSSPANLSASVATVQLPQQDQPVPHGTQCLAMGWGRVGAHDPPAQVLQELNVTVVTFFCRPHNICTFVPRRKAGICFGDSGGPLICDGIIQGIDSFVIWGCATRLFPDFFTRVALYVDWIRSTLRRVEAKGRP
# Neutrophil elastase = molecular target: T2, Neutrophil elastase (Homo sapiens, UniProt P08246); assay: Reversible competitive inhibition of human neutrophil elastase by Dixon plot analysis
# T2 sequence (P08246 whole entry): T1 sequence (whole entry)
Compound,inhibition [1] [%],inhibition [2],Ki (Neutrophil elastase) [µM]
O=C(O)CCC(=O)NN1CNC(Cc2ccccc2)C1=O (stereo not given),0,0%,–
CC(C)C[C@@H]1C(=O)N(NC(=O)[C@@H](Cc2ccccc2)NC(=O)OCc2ccccc2)CN1Cc1ccccc1 (racemic),–,inactive,7.34
CC(C)CC1C(=O)N(N(S(C)(=O)=O)S(C)(=O)=O)CN1Cc1ccccc1 (racemic),0,0%,–
CC(C)CC1C(=O)N(NC(=O)CCC(=O)O)CN1Cc1ccccc1 (racemic),0,0%,–
CC(C)CC1C(=O)N(NC(=O)CCc2ccccc2)CN1Cc1ccccc1 (racemic),0,0%,–
CC(C)CC1C(=O)N(NC(=O)NCCc2ccccc2)CN1Cc1ccccc1 (racemic),0,0%,–
CC(C)CC1C(=O)N(NC(=O)c2ccccc2C(=O)O)CN1Cc1ccccc1 (racemic),0,0%,–
CCOC(=O)CNC(=O)NN1CN(Cc2ccccc2)C(CC(C)C)C1=O (racemic),0,0%,–
CCOC(=O)CNC(=O)NN1CN(Cc2ccccc2)C(Cc2ccccc2)C1=O (racemic),0,0%,–
Cc1ccc(S(=O)(=O)N(N2CN(Cc3ccccc3)C(CC(C)C)C2=O)S(=O)(=O)c2ccc(C)cc2)cc1 (racemic),0,0%,–
O=C(NCCc1ccccc1)NN1CN(Cc2ccccc2)C(Cc2ccccc2)C1=O (racemic),0,0%,–
O=C(NCCc1ccccc1)NN1CNC(Cc2ccccc2)C1=O (racemic),0,0%,–
O=C(NN1CN(Cc2ccccc2)C(Cc2ccccc2)C1=O)C1CC(=O)N(Cc2ccc(F)cc2)C1 (racemic),0,0%,–
O=C(NN1CN(Cc2ccccc2)C(Cc2ccccc2)C1=O)C1CC(=O)N(Cc2ccccc2)C1 (racemic),0,0%,–
O=C(NN1CN(Cc2ccccc2)C(Cc2ccccc2)C1=O)C1CC(=O)N(Cc2ccco2)C1 (racemic),0,0%,–
O=C(NN1CNC(Cc2ccccc2)C1=O)C1CC(=O)N(Cc2ccc(F)cc2)C1 (racemic),0,0%,–
O=C(NN1CNC(Cc2ccccc2)C1=O)C1CC(=O)N(Cc2ccccc2)C1 (racemic),0,0%,–
O=C(O)CCC(=O)NN1CN(Cc2ccccc2)C(Cc2ccccc2)C1=O (racemic),0,0%,–
O=C(O)c1ccccc1C(=O)NN1CN(Cc2ccccc2)C(Cc2ccccc2)C1=O (racemic),0,0%,–
O=C(O)c1ccccc1C(=O)NN1CNC(Cc2ccccc2)C1=O (racemic),0,0%,–
